Results of several laboratories.
Protocols differ between the studies behind these lines.
Cell line: HepG2
Read-out: cell growth or viability

With CCOC(=O)c1ccc(-n2c(-c3ccc(C)cc3)cc(-c3ccc(O)cc3)c(C#N)c2=O)cc1 the viability was 67.9% (MTT; 6.25 µM; 24 h).
The viability of CC(=O)Nc1cccc(-n2c(=O)n(C3CC3)c(=O)c3c(Nc4ccc(I)cc4F)n(C)c(=O)c(C)c32)c1 is reported as 68% (resazurin; 6.25 nM; 72 h).
COc1ccc(NC(=O)c2c(Nc3ccccc3)sc(C(=O)NN=Cc3ccc(OC)c(O)c3)c2NC(C)=O)cc1 gave a viability of 22.4% (SRB; 100 µM; 48 h).
For CCOC(=O)c1ccc(N2C(N)=C(C#N)C3(C(=O)Nc4ccccc43)C(C#N)=C2O)cc1 (stereo not drawn), the viability was 10.7% (MTT; 100 µM; 24 h).
The IC50 of Cc1ccc2nc(-c3ccc(Cl)cc3)n(Cc3ccccc3)c2c1 is reported as 3.22 µM (MTT).
COc1ccc(NCC(=O)Nc2c(C#N)sc(Nc3ccccc3)c2C(=O)Nc2ccc(OC)cc2)cc1 has a viability of 97.2% (SRB; 1 nM; 48 h).
Clc1ccc(-c2nc3ccccc3[nH]2)cc1Cl gave an IC50 of 7.45 µM (MTT; 48 h).
For CCOC(=O)c1ccc(-n2c(N)c(C#N)c(CC#N)c(C#N)c2=O)cc1, the viability was 71.8% (MTT; 6.25 µM; 24 h).
For COc1ccc(NC(=O)c2c(Nc3ccccc3)sc(C#N)c2NC(=O)CNc2ccccc2Cl)cc1, the viability was 101% (SRB; 1 nM; 48 h).
